Activity calls are given as the source filed them. No cut-off for these calls is given here.
Tests used:
[1] = Inhibition of pig brain CK1delta/epsilon using RRKHAAIGpSAYSITA as substrate and [32gammaP]ATP after 30 mins by scintillation counting; parameters: species or system Sus scrofa
Summary of the method: (§1)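 Kinase reactions at 30 °C for 30 min with 15 µM [γ-33P]ATP and 25 µM CKS peptide, in buffer A (Mops pH 7.2, EGTA, MgCl2, DTT, vanadate). Porcine-brain CK1δ/ε was run in three-fold diluted buffer A. LmCK1.2 was His-tagged, expressed in E. coli and cobalt-purified. Reactions were spotted on P81 paper, washed in 1% phosphoric acid, and counted by scintillation. After blank subtraction, activity is expressed as % of the uninhibited maximum, with DMSO controls.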

[2] = Methanol-buffer partition coefficient, log D of the compound by RP-HPLC analysis at pH 7.5; type: physicochemical
Summary of the method: (§2)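 Log D was determined by RP-HPLC on a C18 column with methanol and aqueous buffer: 0.01 M acetic acid for pH 4.5, and 0.01 M ammonium acetate for […]. Dead time was taken from thiourea. Extrapolated log kw was calibrated against 30 OECD reference substances, and log D read by interpolation for each pH.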

[3] = Inhibition of Leishmania major recombinant His-tagged CK1.2 using RRKHAAIGpSAYSITA as substrate and [32gammaP]ATP after 30 mins by scintillation counting; summary of the method: as §1
[4] = Methanol-buffer partition coefficient, log D of the compound by RP-HPLC analysis at pH 4.5; type: physicochemical; summary of the method: as §2
[5] = tested on: Leishmania major; assay: Antileishmanial activity against amastigote form of Leishmania major MHOM/IL/81/BNI infected in Balb/c mouse peritoneal macrophages assessed as inhibition of intracellular amastigote burden at 10 uM […] by May-Grunwald-Geimsa staining; type: functional
Summary of the method: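 Peritoneal macrophages from Balb/c mice at 1.5×10^5 cells/mL in RPMI 1640 + 15% FBS on glass slides, allowed to attach for 24 h (37 °C, 5% CO2). They were then infected with stationary-phase promastigotes (1.5×10^5/mL) for 24 h, washed, and exposed to 10 µM compound. Medium plus drug was renewed at 48 h. After 2 more days, cells were methanol-fixed, Giemsa-stained, and amastigotes counted per 100 macrophages in duplicate wells.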

[6] = tested on: HeLa; assay: Cytotoxicity against human HeLa cells after 96 hrs by resazurin-based spectrofluorimetric method; type: cell-based
Summary of the method: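 HeLa cells in RPMI 1640 + 10% serum were seeded at 10^5/mL and incubated 24 h at 37 °C, 5% CO2. Compound dilutions were then added in duplicate, with DMSO at most 1% final. After 96 h, resazurin was added; after a further 3 h at 37 °C, fluorescence was read at ex 550/em 590 nm.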

[7] = Selectivity index, ratio of IC50 for human HeLa cells to IC50 for promastigote form of Leishmania major MHOM/IL/81/BNI; type: toxicity, cell-based; conditions: read-out: Ratio IC50
[8] = tested on: Leishmania major; assay: Antileishmanial activity against promastigote form of Leishmania major MHOM/IL/81/BNI after 96 hrs by resazurin-based spectrofluorimetric method; type: functional, organism-based
Summary of the method: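 Promastigotes were maintained in Schneider's medium + 13% heat-inactivated FBS at 26 °C. They were seeded at 10^6/mL and exposed to compound for 96 h at 26 °C; DMSO was at most 1% final. Resazurin was added 4 h before reading, with fluorescence at ex 550/em 590 nm. IC50 values are means of at least three determinations.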

[9] = tested on: Leishmania major; assay: Inhibition of Leishmania major PKC
[10] = tested on: Leishmania major; assay: Antileishmanial activity against amastigote form of Leishmania major MHOM/IL/81/BNI infected in Balb/c mouse peritoneal macrophages assessed as inhibition of intracellular amastigote burden at 1 uM after 48 hrs by May-Grunwald-Geimsa staining; type: functional

SMILES | IC50 [1] | chromatographic logD [2] | IC50 [3] | chromatographic logD [4] | inhibition at 10 µM [5] | IC50 [6] | selectivity ratio [7] | IC50 [8] | inhibition [9] | inhibition at 1 µM [10]
Clc1cc(Cl)cc(-c2c(-c3ccccc3)nc3ccccn23)c1 | > 10 µM | 5.88 | > 10 µM | 4.53 | 79% | 18 µM | 2.34 | 7.7 µM | – | –
Fc1ccccc1-c1nc2ccccn2c1-c1cccnc1 | – | – | – | – | – | 29 µM | 0.83 | 34.8 µM | – | –
O=[N+]([O-])c1ccc(-c2c(-c3ccccc3)nc3ccccn23)cc1 | > 10 µM | 4.35 | > 10 µM | 3.29 | 68% | 27 µM | 5.51 | 4.9 µM | – | –
Cc1ccc(-c2c(-c3ccccc3)nc3ccccn23)cc1 | > 10 µM | 5.13 | > 10 µM | 2.61 | 96% | 4 µM | 1 | 4 µM | – | –
N#Cc1ccc(-c2c(-c3ccccc3)nc3ccccn23)cc1 | – | – | – | – | – | – | – | > 100 µM | – | –
NC(=O)c1ccc(-c2c(-c3ccccc3)nc3ccccn23)cc1 | – | – | – | – | – | 27 µM | 1 | 27 µM | – | –
c1ccc(-c2nc3ccccn3c2-c2ccsc2)cc1 | – | – | – | – | – | 35 µM | 2.45 | 14.3 µM | – | –
Oc1ccc(-c2c(-c3ccccc3)nc3ccccn23)cc1 | – | – | – | – | – | 16 µM | 0.4 | 40 µM | – | –
Nc1ccc(-c2c(-c3ccccc3)nc3ccccn23)cc1 | – | – | – | – | – | 28.1 µM | 0.65 | 43 µM | – | –
O=[N+]([O-])c1cccc(-c2c(-c3ccc(F)cc3)nc3ccccn23)c1 | – | – | – | – | – | – | – | > 100 µM | – | –
c1ccc(-c2nc3ccccn3c2-c2cncnc2)cc1 | – | – | – | – | – | – | – | > 100 µM | – | –
Fc1ccc(-c2nc3ccccn3c2-c2ccccc2)cc1 | – | – | – | – | – | 72 µM | 3.13 | 23 µM | – | –
c1ccc(-c2nc3ccccn3c2-c2cccnc2)cc1 | – | – | – | – | – | 4 µM | 0.18 | 22.5 µM | – | –
Clc1cccc(-c2nc3ccccn3c2-c2ccccc2)c1 | > 10 µM | 5.25 | > 10 µM | 3.91 | 94% | 5 µM | 1.14 | 4.4 µM | – | –
CC(C)(C)C(=O)Oc1ccc(-c2c(-c3ccccc3)nc3ccccn23)cc1 | > 10 µM | 5.9 | > 10 µM | 4.04 | 95% | 38 µM | 5.43 | 7 µM | inactive | –
CCOC(=O)c1ccc(-c2nc3ccccn3c2-c2ccccc2)cc1 | > 10 µM | 5.46 | > 10 µM | 4.26 | 86% | 346 µM | 8.65 | 40 µM | inactive | –

SMILES | IC50 [1] | chromatographic logD [2] | IC50 [3] | chromatographic logD [4] | inhibition at 10 µM [5] | IC50 [6] | selectivity ratio [7] | IC50 [8] | inhibition [9] | inhibition at 1 µM [10]
COc1ccc(-c2c(-c3ccccc3)nc3ccccn23)cc1 | 0.63 µM | 4.58 | 1.2 µM | 2.31 | 71% | 14 µM | 1.92 | 7.2 µM | – | –
CCOC(=O)c1ccc(-c2c(-c3ccccc3)nc3ccccn23)cc1 | 7.1 µM | 5.19 | 4 µM | 3.59 | 18% | 5 µM | 0.96 | 5.2 µM | – | –
c1ccc(-c2nc3ccccn3c2-c2ccncc2)cc1 | 0.25 µM | 2.87 | 0.3 µM | 2.03 | 32% | 25 µM | 3.85 | 6.5 µM | – | –
Clc1cc(Cl)cc(-c2nc3ccccn3c2-c2ccccc2)c1 | > 10 µM | 6.1 | > 10 µM | 5.58 | – | 67 µM | 1.71 | 39 µM | inactive | 71%
O=[N+]([O-])c1ccc(-c2nc3ccccn3c2-c2ccccc2)cc1 | > 10 µM | 4.65 | > 10 µM | 4.2 | 84% | 554 µM | 18.5 | 30 µM | inactive | –
O=C(O)c1ccc(-c2c(-c3ccccc3)nc3ccccn23)cc1 | – | – | – | – | – | – | – | > 100 µM | – | –
Fc1ccc(-c2nc3ccccn3c2-c2cccnc2)cc1 | – | – | – | – | – | 87 µM | 2.27 | 38.3 µM | – | –
COc1ccc(-c2nc3ccccn3c2-c2cccc([N+](=O)[O-])c2)cc1 | – | – | – | – | – | 30 µM | 2.14 | 14 µM | – | –
Fc1ccccc1-c1nc2ccccn2c1-c1ccccc1 | – | – | – | – | – | 18 µM | 0.46 | 39 µM | – | –
Clc1cc(Cl)cc(-c2nc3ccccn3c2-c2cccnc2)c1 | – | – | – | – | – | 28 µM | 0.89 | 31.4 µM | – | –
COc1ccc(-c2nc3ccccn3c2-c2ccccc2)cc1 | > 10 µM | 4.59 | > 10 µM | 2.04 | 85% | 48 µM | 1.8 | 26.6 µM | – | –
CC(=O)Oc1ccc(-c2c(-c3ccccc3)nc3ccccn23)cc1 | – | – | – | – | – | 40 µM | 2.5 | 16 µM | – | –
N=C(N)c1ccc(OCCCCCOc2ccc(C(=N)N)cc2)cc1 [PENTAMIDINE] | – | – | – | – | 99% | 15 µM | 3.13 | 4.8 µM | – | –
c1ccc(-c2nc3ccccn3c2-c2ccccc2)cc1 | > 10 µM | 4.5 | > 10 µM | 2.15 | 84% | 31 µM | 1.38 | 22.5 µM | – | –
COc1ccccc1-c1nc2ccccn2c1-c1ccccc1 | – | – | – | – | – | 24 µM | 1.32 | 18.2 µM | – | –

— ChEMBL document CHEMBL2150923, “Synthesis and biological evaluation of 2,3-diarylimidazo[1,2-a]pyridines as antileishmanial agents” (Eur J Med Chem, 2012)
